Compound activity: PubChem BioAssay, The Scripps Research Institute Molecular Screening Center
Sampled rows, rich in hits. Any-hit rate of the full collection: about 4.6%.
TAAR1 antag – human TAAR1 antagonists, primary screen, Fluo-8 calcium fluorescence, CHO RD-HGA16 cells; Trace amine-associated receptor 1 (Homo sapiens), Q96RJ0; antagonist; inhibition, % at 3 µM; 360,000 tested, 1.5% active; AID 624466, 2012;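 active = inhibition above a per-plate cutoff, the mean inhibition of test compounds on that plate plus 3 SD, cut at about 49% in these data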;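 also: 0% = DMSO plus EC80 beta-PEA response and 100% = DMSO alone without agonist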
Target sequence (Q96RJ0 whole entry, looked up): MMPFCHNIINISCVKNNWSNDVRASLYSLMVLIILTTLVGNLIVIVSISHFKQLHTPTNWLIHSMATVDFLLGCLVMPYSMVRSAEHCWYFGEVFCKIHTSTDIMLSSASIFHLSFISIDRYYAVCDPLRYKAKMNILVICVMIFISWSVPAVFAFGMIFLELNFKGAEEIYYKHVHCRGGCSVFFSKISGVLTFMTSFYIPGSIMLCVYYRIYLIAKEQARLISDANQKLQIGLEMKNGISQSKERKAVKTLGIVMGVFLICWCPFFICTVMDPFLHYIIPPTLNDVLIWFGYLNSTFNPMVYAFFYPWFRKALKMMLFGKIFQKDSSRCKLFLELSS
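Assay system: CHO-derived RD-HGA16 cells stably expressing human TAAR1 plus Gα16. Timing: 140 s kinetic read after compound, 140 s after agonist. Technique: kinetic Fluo-8 calcium fluorescence measurement. Measure: % inhibition of agonist calcium response.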
GPR7 antagonist – GPR7 receptor antagonists, primary screen, cell-based, fluorescence, single concentration. 290,000 tested, 1.1% active. GPR7-expressing cells, fluorescence antagonist assay. inhibition, % at 4.4 µM; in the data active = inhibition above about 16%, passing the limit was not always enough;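 also: cells stimulated with the agonist NPW; 0% = agonist with vehicle and 100% = vehicle without agonist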
Target sequence (P48145 whole entry, looked up): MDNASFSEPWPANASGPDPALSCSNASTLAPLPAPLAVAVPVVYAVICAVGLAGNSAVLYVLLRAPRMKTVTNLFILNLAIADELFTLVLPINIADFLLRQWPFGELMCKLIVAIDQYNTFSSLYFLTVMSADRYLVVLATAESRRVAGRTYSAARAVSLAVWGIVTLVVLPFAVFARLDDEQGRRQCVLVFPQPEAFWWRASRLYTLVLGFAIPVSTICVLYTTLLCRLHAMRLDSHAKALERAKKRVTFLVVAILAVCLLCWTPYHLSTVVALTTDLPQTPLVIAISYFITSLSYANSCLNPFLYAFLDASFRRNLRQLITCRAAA
OX1R antag-1 – antagonists of human orexin 1 receptor (OX1R); 330,000 tested, 1.8% active; OX1R-expressing cells, FRET antagonist read-out; Orexin/Hypocretin receptor type 1 (Homo sapiens), O43613; inhibition, % at 6.6 µM; in the data active = inhibition mostly above about 38%, no sharp cut-off; inactive = mostly below about 40%;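 also: 0% = agonist challenge alone and 100% = reference antagonist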
CHO parental Ca – ATP-evoked calcium signal inhibitors, parental CHO, primary screen, counter-screen for OX1R antagonist project, cell-based, fluorescence, Fluo-8 calcium dye; parental CHO-K1, ATP-induced calcium, Fluo-8 fluorescence; inhibition, % at 5.6 µM; 330,000 tested, 0.63% active; AID 463079, 2010;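 active = inhibition above that plate's mean sample inhibition plus 3 SD, cut at about 26% in these data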;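 also: 0% = ATP-challenged DMSO wells and 100% = DMSO wells without ATP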
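Material – parental CHO cells · Reagent – ATP stimulus · Compound – single nominal dose of 5.6 µM per compound · Detection – Fluo-8 fluorescence · Read-out basis – percent inhibition of calcium signal · Controls – ATP-challenged DMSO wells low, unchallenged DMSO wells high · Repeats – no replicates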
TAAR1 ag – human TAAR1 agonists, primary screen, Fluo-8 calcium fluorescence, CHO RD-HGA16 cells. Trace amine-associated receptor 1 (Homo sapiens), Q96RJ0. vehicle wells 0%, saturating PEA agonist 100%. activation, % at 3 µM. 360,000 tested, 0.99% active. AID 624467, 2012;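 active = activation above the mean activation of all test compounds in the run plus 3 SD, cut at about 38% in these data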
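Test system: RD-HGA16 (CHO) cells co-expressing Gα16 and hTAAR1; dosing: one-point dosing at 3 µM (nominal); timing: 17-24 h seeding, 75 min 37 °C dye, 30 min RT; signal: kinetic Fluo-8 calcium fluorescence; read-out basis: % activation relative to PEA EC100 response; controls: DMSO and PEA EC100; replicates: n 1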
OX1R antag-2 – OX1R (HCRTR1) antagonists, primary screen, fluorescence, CHO/OX1R cells, Fluo-8 calcium, orexin A; Fluo-8 calcium fluorescence; AID 434989, 2010; inhibition, % at 5 µM; 330,000 tested, 0.43% active; Orexin/Hypocretin receptor type 1 (Homo sapiens), O43613;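 active = inhibition above its plate's threshold, mean inhibition of all tested compounds on the plate plus 3 SD, cut at about 37% in these data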;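 also: 0% = orexin A challenge wells and 100% = SB-334867-A antagonist wells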
* = called active by the depositor; nt = not tested or not shown.

SMILES	TAAR1 antag	GPR7 antagonist	OX1R antag-1	CHO parental Ca	TAAR1 ag	OX1R antag-2
O=C(CN1C(=O)NC2(CCCc3ccccc32)C1=O)c1ccc(Br)cc1 (centres undefined)	9	nt	2	-11	5	-25
Cc1cccc(NS(=O)(=O)c2nnc(NC(=O)c3ccc(Cl)cc3)s2)c1	-3	-8	59*	-8	-2	11
CCOC(=O)c1c(C)[nH]c(C)c1C(=O)CSc1nc2ccccc2c(=O)n1-c1ccc(F)cc1	36	-9	19	-35	9	-36
COc1cccc(C(CCc2cc(OC)c(OC)c(OC)c2)NC(C)=O)c1 (centres undefined)	15	nt	nt	nt	0	nt
CCNC(=O)C1(C)CCN1CCC(=O)c1ccc(Br)cc1 (centres undefined)	6	nt	nt	nt	0	nt
O=C(C[C@H]1CC[C@@H]2[C@H](COC[C@H](O)CN2Cc2cccc(F)c2)O1)NCc1cccc(F)c1	-1	nt	nt	nt	0	nt
O=C(N/N=C/c1ccco1)c1cc([N+](=O)[O-])cc([N+](=O)[O-])c1	-1	-13	64*	-14	7	-6
Cc1ccc(-n2c(N)c(C(=O)Nc3c(C)n(C)n(-c4ccccc4)c3=O)c3nc4ccccc4nc32)cc1C	nt	20	16	38*	nt	37
CC(C)(C)NCCOCCOc1ccc(Cl)cc1C(C)(C)C	7	9	7	-7	5	-19
O=c1[nH]c2ccc(Cl)cc2c(-c2ccccc2)c1SC(=S)N1CCOCC1	56*	4	35	-18	30	25
C[C@H](CO)N1C[C@H](C)[C@@H](CN(C)C(=O)Nc2ccccc2)Oc2c(NC(=O)Nc3ccc(C(F)(F)F)cc3)cccc2C1=O	49*	nt	9	-2	13	-42
CCn1c2ccccc2c2cc(NC(=O)c3ccc(=O)oc3)ccc21	-17	-8	12	-18	6	-22
NS(=O)(=O)c1ccc(CCNC(=O)CCCCCn2c(=S)[nH]c3ccc(Br)cc3c2=O)cc1	60*	17*	19	6	25	-18
CN(CCc1ccccn1)C(=O)Nc1ccc(Cl)cc1	10	9	6	-2	10	1
Cc1ccc(C)c2[nH]c(=O)c(C(c3nnnn3Cc3ccccc3)N3CCc4ccccc4C3)cc12 (centres undefined)	42	-5	13	-22	49*	-24
CCCn1c(=NC(=O)c2ccco2)c(C(=O)OCC)cc2c(=O)n3ccccc3nc21	-14	-5	32*	-14	12	-30
CCCCCc1c(-c2ccc(F)cc2)ncn1CCc1ccccc1OC	47	nt	nt	nt	24	nt
O=C(Nc1ccccc1)Nc1ccc(Cl)c(S(=O)(=O)N2CCOCC2)c1	16	18*	14	8	33	-9
COc1ccccc1N1CCN(CC(=O)Nc2ccccc2C(=O)NCCc2ccccc2)CC1	55*	nt	0	-16	11	-14
COc1ccccc1-c1noc(CCC(=O)Nc2cccc(C)c2)n1	5	4	24	-31	17	-10
Cc1ccc(C(=O)N/C(=C\c2ccc(-c3ccc(Cl)cc3)o2)C(=O)NCCCN(C)C)cc1	3	27*	16	-17	10	-20
O=C(NC1CCN(Cc2ccccc2)CC1)c1[nH]c(C(F)(F)F)nc1-c1ccccc1	0	nt	nt	nt	4	nt
CCc1ccc(C(O)c2ncc(-c3ccccc3OC)[nH]2)cc1 (centres undefined)	-13	nt	nt	nt	5	nt
CN(C)c1ccc(Sc2ccc3nc(N)nc(N)c3c2)cc1	12	nt	nt	nt	44*	nt
Cc1cccn2c(=O)c3cc(C(=O)NCC4CCCO4)c(=N)n(C4CCCCC4)c3nc12 (centres undefined)	-12	-1	44*	-24	-1	-22
SMILES	TAAR1 antag	GPR7 antagonist	OX1R antag-1	CHO parental Ca	TAAR1 ag	OX1R antag-2
Cc1ccc(CN2CCN(/N=C/c3sccc3C)CC2)c(C)c1	-16	-5	11	-3	-1	-13
CCCC/C(C)=N/NC(=O)CN(c1ccc(Br)cc1)S(=O)(=O)c1ccccc1	7	-12	-1	-35	-3	-35
CCSc1nnc2c(n1)[nH]c1c(C)cccc12	-10	4	40*	1	4	-7
CS(=O)(=O)NCCSc1nnnn1-c1ccccc1	6	18*	6	-2	7	9
O=c1c2ccccc2nc2c3ccccc3c(NCc3cccnc3)nn12	-15	-8	56	-19	4	-16
CCN1/C(=C\c2ccc3cc(C)ccc3[n+]2CC)Sc2cc(C)c(C)cc21	13	9	nt	nt	16	nt
Cc1cccc(C(=O)NC(NCc2ccco2)C(Cl)(Cl)Cl)c1 (centres undefined)	9	-18	29	-17	-4	-14
O=C(NC(=S)Nc1ccccc1F)C1CCCCC1	-21	-14	37	-3	1	-24
COc1ccc2sc(-c3ccc(N(C)C)cc3)c(C#CCCO)c2c1	12	nt	51*	-11	-1	34
CC(C)N1CCC2(CC1)N=C(c1ccc3c(c1)OCO3)CC(c1cc(Cl)ccc1O)N2 (centres undefined)	48	5	87*	38	18	68*
Cc1ccc(S(=O)(=O)CCc2nnc(N)s2)cc1	-4	-3	7	-4	1	-13
CCc1cccc(C)c1NC(=O)CSc1ncn[nH]1	3	-13	-5	29*	2	2
COCCNC(=O)C(c1ccc(F)cc1)N(Cc1ccco1)C(=O)CCC(=O)Nc1nccs1 (centres undefined)	4	-12	60*	-13	0	26
O=c1/c(=C/c2ccc(O)cc2)sc2n1CCCN=2	-9	14	47	9	0	-2
O=C(O)C1CCCC[C@H]1C(=O)Nc1ncc([N+](=O)[O-])s1 (some centres undefined)	6	nt	66*	-7	2	-9
O=C(Nc1ccccc1N1CCOCC1)c1ccc([N+](=O)[O-])s1	8	nt	31*	-19	3	-32
O=C1c2cccc3c([N+](=O)[O-])ccc(c23)C(=O)N1c1ccccn1	27	23	68*	17	1	20
CCC(C)NC(=O)C1CCC(CNS(=O)(=O)c2cccc3nsnc23)CC1 (centres undefined)	nt	-7	50*	-10	nt	-8
O=C1c2cc(Cl)ccc2OC2(CCNCC2)C12CC(c1ccccc1)=NO2 (centres undefined)	39	nt	32	3	43*	-2
N#Cc1nc(COc2ccccc2)oc1N1CCCCCC1	-4	3	25	54*	-2	-23
CCCS(=O)(=O)NC(=O)C1(C)CCN(C(=O)c2ccccc2F)C1 (centres undefined)	-10	nt	nt	nt	3	nt
Cc1sc(NC(=O)c2ccco2)c(C(c2cccnc2)N2CCN(CCO)CC2)c1C (centres undefined)	-4	-10	1	-17	2	-25
CN(C(=O)COC(=O)c1cc2ccccc2oc1=O)C1CCCCC1	12	nt	28*	-10	1	-20
